In ChEMBL document CHEMBL3822431, “Hydroxychalcone inhibitors of Streptococcus mutans glucosyl transferases and biofilms as potential anticaries agents” (Bioorg Med Chem Lett, 2016):

What was measured:
Streptococcus mutans = assay: Growth inhibition of Streptococcus mutans UA159 after 16 hrs; format: organism-based; settings: Streptococcus mutans, UA159, 16 h; read-out: IC50
How it was run: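 S. mutans UA159 co-incubated with compound at various concentrations; growth measured at OD470.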

[1] = target: T1, Glucosyltransferase-I (Streptococcus mutans serotype c (strain ATCC 700610 / UA159)) (UniProt P08987); assay: Inhibition of Wild-type Streptococcus mutans UA159 glucosyltransferase B by zymography
T1 sequence (whole entry): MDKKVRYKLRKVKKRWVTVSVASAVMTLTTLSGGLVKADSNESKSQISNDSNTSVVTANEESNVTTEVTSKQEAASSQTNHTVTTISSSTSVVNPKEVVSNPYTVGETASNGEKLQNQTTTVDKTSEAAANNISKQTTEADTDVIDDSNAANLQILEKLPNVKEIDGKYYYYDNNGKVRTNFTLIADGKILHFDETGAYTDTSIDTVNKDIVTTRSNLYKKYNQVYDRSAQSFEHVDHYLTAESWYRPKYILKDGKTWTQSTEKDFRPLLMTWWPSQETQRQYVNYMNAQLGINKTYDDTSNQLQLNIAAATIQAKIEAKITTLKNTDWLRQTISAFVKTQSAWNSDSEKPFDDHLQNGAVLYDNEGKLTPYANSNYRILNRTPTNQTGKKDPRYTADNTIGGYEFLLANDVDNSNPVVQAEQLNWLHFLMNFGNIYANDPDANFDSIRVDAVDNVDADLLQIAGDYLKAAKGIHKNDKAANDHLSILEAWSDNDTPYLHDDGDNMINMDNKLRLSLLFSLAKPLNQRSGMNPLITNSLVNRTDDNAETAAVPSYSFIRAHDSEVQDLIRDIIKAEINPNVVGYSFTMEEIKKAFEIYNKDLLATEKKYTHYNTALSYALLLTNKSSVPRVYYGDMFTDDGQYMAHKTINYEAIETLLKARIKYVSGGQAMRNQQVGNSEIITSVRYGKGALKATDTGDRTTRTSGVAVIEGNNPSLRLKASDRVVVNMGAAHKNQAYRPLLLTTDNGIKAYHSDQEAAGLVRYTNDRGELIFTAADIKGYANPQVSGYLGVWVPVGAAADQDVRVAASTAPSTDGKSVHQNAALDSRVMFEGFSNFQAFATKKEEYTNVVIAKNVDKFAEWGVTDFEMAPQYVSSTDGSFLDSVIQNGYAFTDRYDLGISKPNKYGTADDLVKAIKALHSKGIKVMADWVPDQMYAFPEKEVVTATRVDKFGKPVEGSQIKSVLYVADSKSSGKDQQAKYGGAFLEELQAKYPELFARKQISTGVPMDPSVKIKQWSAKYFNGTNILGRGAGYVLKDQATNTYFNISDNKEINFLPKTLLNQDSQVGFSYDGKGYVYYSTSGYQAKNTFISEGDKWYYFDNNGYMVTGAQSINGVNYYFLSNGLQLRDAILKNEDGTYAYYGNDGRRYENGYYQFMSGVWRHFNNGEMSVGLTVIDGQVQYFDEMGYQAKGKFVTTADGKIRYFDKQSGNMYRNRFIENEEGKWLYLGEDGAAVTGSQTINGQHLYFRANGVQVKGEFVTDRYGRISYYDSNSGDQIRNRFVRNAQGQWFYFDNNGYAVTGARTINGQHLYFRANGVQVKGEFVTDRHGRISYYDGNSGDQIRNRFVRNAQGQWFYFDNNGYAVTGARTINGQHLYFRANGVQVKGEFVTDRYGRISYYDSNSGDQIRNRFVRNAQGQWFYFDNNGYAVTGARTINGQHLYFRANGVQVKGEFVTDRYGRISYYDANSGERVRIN
How it was run: (§1)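 S. mutans UA159 wild type co-incubated with compound at different concentrations; Gtfs concentrated from supernatants, separated by SDS-PAGE and assayed by zymography, glucan band intensity reflecting enzyme activity.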

[2] = target: T2, Glucosyltransferase-S (Streptococcus mutans serotype c (strain ATCC 700610 / UA159)) (UniProt P49331); assay: Inhibition of Wild-type Streptococcus mutans UA159 glucosyltransferase D by zymography; how it was run: as §1
T2 sequence (whole entry): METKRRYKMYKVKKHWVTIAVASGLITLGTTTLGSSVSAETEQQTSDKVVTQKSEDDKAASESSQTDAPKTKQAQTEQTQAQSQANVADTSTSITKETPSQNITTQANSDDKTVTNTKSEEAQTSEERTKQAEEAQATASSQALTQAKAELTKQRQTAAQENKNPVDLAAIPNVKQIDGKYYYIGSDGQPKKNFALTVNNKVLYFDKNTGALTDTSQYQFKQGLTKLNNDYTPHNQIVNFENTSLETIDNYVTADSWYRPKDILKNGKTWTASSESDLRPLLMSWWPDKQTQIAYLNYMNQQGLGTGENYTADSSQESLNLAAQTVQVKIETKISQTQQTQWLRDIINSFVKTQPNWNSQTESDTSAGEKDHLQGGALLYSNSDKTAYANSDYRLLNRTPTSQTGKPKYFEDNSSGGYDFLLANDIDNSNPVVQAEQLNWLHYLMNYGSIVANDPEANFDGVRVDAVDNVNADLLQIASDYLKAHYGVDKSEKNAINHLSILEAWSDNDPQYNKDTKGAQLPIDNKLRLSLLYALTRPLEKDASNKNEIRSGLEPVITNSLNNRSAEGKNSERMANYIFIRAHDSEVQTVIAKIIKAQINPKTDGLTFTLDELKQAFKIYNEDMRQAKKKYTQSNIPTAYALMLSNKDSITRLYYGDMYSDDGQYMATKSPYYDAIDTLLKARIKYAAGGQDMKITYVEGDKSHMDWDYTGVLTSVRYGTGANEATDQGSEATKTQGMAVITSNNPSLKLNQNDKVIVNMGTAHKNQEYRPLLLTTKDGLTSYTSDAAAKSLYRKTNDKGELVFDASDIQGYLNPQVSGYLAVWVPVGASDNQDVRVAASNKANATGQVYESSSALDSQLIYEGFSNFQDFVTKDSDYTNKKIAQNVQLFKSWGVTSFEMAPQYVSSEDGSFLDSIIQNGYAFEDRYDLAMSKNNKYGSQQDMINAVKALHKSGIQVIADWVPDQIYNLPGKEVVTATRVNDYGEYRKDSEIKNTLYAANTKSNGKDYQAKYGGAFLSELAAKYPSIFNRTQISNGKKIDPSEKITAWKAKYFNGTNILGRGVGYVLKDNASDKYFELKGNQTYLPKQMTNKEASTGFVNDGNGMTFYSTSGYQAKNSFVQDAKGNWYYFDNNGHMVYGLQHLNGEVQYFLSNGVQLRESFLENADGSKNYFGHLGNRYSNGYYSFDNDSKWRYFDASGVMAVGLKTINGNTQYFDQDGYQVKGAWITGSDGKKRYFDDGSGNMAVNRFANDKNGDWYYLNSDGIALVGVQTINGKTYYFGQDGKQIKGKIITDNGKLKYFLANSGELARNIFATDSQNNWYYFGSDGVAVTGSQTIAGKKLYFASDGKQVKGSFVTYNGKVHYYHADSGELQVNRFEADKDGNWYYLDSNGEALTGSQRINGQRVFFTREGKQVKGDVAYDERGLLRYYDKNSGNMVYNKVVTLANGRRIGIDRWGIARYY

| Structure (SMILES) | IC50 (Streptococcus mutans) [µM] | inhibition [1] | inhibition [2] |
| --- | --- | --- | --- |
| O=C(/C=C/c1ccc(O)cc1O)c1ccc(O)cc1 | 1060 | – | – |
| O=C(/C=C\c1ccc(O)cc1O)c1cccc(O)c1 | – | Dose-dependent effect | Dose-dependent effect |
